Activity calls are given as the source filed them. The rule behind the calls is not given here.
Tests used:
Rattus norvegicus [1] = experiment: Hepatoprotective activity in Sprague-Dawley rat ischemia-reperfusion model assessed as decrease of mitochondrial swelling in liver tissue at 200 mg/kg, ip administered 24 hrs and 1 hr before ischemia relative to control; type: functional, organism-based; design: dose 200 mg/kg
How it was run: (§1)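 Mitochondria were isolated by differential centrifugation in sucrose/Tris/EDTA, pH 7.2. Mitochondria (4 mg) were suspended in phosphate buffer pH 7.2 with 250 mM sucrose, 5 mM KH2PO4 and 1 µM rotenone at 25 °C. Initial swelling rate was taken as A520 change per min per mg protein.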

Rattus norvegicus [2] = experiment: Antiinflammatory activity in Sprague-Dawley rat ischemia-reperfusion model assessed as inhibition of COX2 protein expression in liver tissue at 200 mg/kg, ip administered 24 hrs and 1 hr before ischemia by Western blot analysis; type: functional, organism-based; design: dose 200 mg/kg
How it was run: (§2)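 Liver homogenates were blotted, and nuclear and cytosolic fractions were isolated with NE-PER reagents. 20 µg protein per lane was run on 10% gels and transferred to nitrocellulose, with 5% milk block for 60 min. Polyclonal antibodies detected iNOS, COX-2, HO-1, NF-κB/p65, IκB-α and lamin B1, with β-actin as control, read by ECL.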

Rattus norvegicus [3] = experiment: Antiinflammatory activity in Sprague-Dawley rat ischemia-reperfusion model assessed as inhibition of HO-1 mRNA expression in liver tissue at 200 mg/kg, ip administered 24 hrs and 1 hr before ischemia by RT-PCR analysis; type: functional, organism-based; design: dose 200 mg/kg
Rattus norvegicus [4] = experiment: Hepatoprotective activity in Sprague-Dawley rat ischemia-reperfusion model assessed as decrease of caspase 3 activity in liver tissue at 200 mg/kg, ip administered 24 hrs and 1 hr before ischemia […] relative to control; type: functional, organism-based; design: dose 200 mg/kg
How it was run: (§3)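 Liver (1 g) was homogenized in Tris/MgCl2/EGTA buffer and spun at 600g, then 40000g. 30 µg cytosolic protein was preincubated 15 min at room temperature in HEPES/EDTA/NaCl/Triton/10 mM DTT. Fluorogenic substrate was then added at 200 µM and incubated at 37 °C. Fluorescence (ex 400/em 490 nm) was read at 120 min and expressed as % of vehicle I/R.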

Rattus norvegicus [5] = experiment: Hepatoprotective activity in Sprague-Dawley rat ischemia-reperfusion model assessed as protection against apoptosis in liver tissue at 200 mg/kg, ip administered 24 hrs and 1 hr before ischemia by TUNEL assay; type: functional, organism-based; design: dose 200 mg/kg
How it was run: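 TUNEL kit staining was done on liver sections. TUNEL-positive cells were counted in randomly chosen 400× fields per section.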

Rattus norvegicus [6] = experiment: Antiinflammatory activity in Sprague-Dawley rat ischemia-reperfusion model assessed as inhibition of degradation of IkappaB-alpha in liver tissue at 200 mg/kg, ip administered 24 hrs and 1 hr before ischemia by Western blot analysis; type: functional, organism-based; design: dose 200 mg/kg; how it was run: as §2
Rattus norvegicus [7] = experiment: Hepatoprotective activity in Sprague-Dawley rat ischemia-reperfusion model assessed as decrease of serum ALT level at 200 mg/kg, ip administered 24 hrs and 1 hr before ischemia; type: functional; conditions: route intraperitoneal
How it was run: (§4)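 Serum ALT was read spectrophotometrically with a kit at 5 h reperfusion, in U·L-1, mean ± SEM, n = 8-10.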

Rattus norvegicus [8] = experiment: Antiinflammatory activity in Sprague-Dawley rat ischemia-reperfusion model assessed as decrease of IL-6 mRNA expression in liver tissue at 200 mg/kg, ip administered 24 hrs and 1 hr before ischemia by RT-PCR analysis; type: functional, organism-based; design: dose 200 mg/kg
Rattus norvegicus [9] = experiment: Hepatoprotective activity in Sprague-Dawley rat sham operated model assessed as decrease of mitochondrial swelling in liver tissue at 200 mg/kg, ip administered 24 hrs and 1 hr before ischemia relative to control; type: functional, organism-based; design: dose 200 mg/kg; how it was run: as §1
Rattus norvegicus [10] = experiment: Hepatoprotective activity in Sprague-Dawley rat sham operated model assessed as decrease of caspase 3 activity in liver tissue at 200 mg/kg, ip administered 24 hrs and 1 hr before ischemia by fluorogenic peptide substrate assay relative to control
Rattus norvegicus [11] = experiment: Antiinflammatory activity in Sprague-Dawley rat sham operated model assessed as decrease of serum TNFalpha level at 200 mg/kg, ip administered 24 hrs and 1 hr before ischemia by ELISA relative to control; type: functional; conditions: route intraperitoneal
Rattus norvegicus [12] = experiment: Antiinflammatory activity in Sprague-Dawley rat ischemia-reperfusion model assessed as decrease of serum TNFalpha level at 200 mg/kg, ip administered 24 hrs and 1 hr before ischemia by ELISA relative to control; type: functional; conditions: route intraperitoneal
Rattus norvegicus [13] = experiment: Antiinflammatory activity in Sprague-Dawley rat ischemia-reperfusion model assessed as inhibition of iNOS mRNA expression in liver tissue at 200 mg/kg, ip administered 24 hrs and 1 hr before ischemia by RT-PCR analysis; type: functional, organism-based; design: dose 200 mg/kg
Rattus norvegicus [14] = experiment: Antiinflammatory activity in Sprague-Dawley rat ischemia-reperfusion model assessed as inhibition of nuclear localization of NF-kappaB/p65 subunit in liver tissue at 200 mg/kg, ip administered 24 hrs and 1 hr before ischemia by Western blot analysis; type: functional, organism-based; design: dose 200 mg/kg; how it was run: as §2
Rattus norvegicus [15] = experiment: Hepatoprotective activity in Sprague-Dawley rat ischemia-reperfusion model assessed as decrease of TRADD protein expression in liver tissue at 200 mg/kg, ip administered 24 hrs and 1 hr before ischemia by Western blot analysis; type: functional, organism-based; design: dose 200 mg/kg
Rattus norvegicus [16] = experiment: Antiinflammatory activity in Sprague-Dawley rat ischemia-reperfusion model assessed as decrease of TNFalpha mRNA expression in liver tissue at 200 mg/kg, ip administered 24 hrs and 1 hr before ischemia by RT-PCR analysis; type: functional, organism-based; design: dose 200 mg/kg
Rattus norvegicus [17] = experiment: Antiinflammatory activity in Sprague-Dawley rat ischemia-reperfusion model assessed as increase in HO-1 protein expression in liver tissue at 200 mg/kg, ip administered 24 hrs and 1 hr before ischemia by Western blot analysis
Rattus norvegicus [18] = experiment: Hepatoprotective activity in Sprague-Dawley rat sham operated model assessed as protection against histopathologic damage at 200 mg/kg, ip administered 24 hrs and 1 hr before ischemia by TUNEL staining; type: functional; conditions: route intraperitoneal, in the assay text read “by hematoxylin and eosin staining” for “by TUNEL staining”
How it was run: (§5)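 Left-lobe tissue was fixed in formalin and paraffin sections (5 µm) were stained with H&E. Injury was scored at 200× by point counting on an ordinal severity scale (grade 0 = minimal or none).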

Rattus norvegicus [19] = experiment: Hepatoprotective activity in Sprague-Dawley rat ischemia-reperfusion model assessed as decrease of caspase 8 activity in liver tissue at 200 mg/kg, ip administered 24 hrs and 1 hr before ischemia […] relative to control; type: functional, organism-based; design: dose 200 mg/kg; how it was run: as §3
Rattus norvegicus [20] = experiment: Hepatoprotective activity in Sprague-Dawley rat sham operated model assessed as decrease of glutathione level per gram of liver at 200 mg/kg, ip administered 24 hrs and 1 hr before ischemia relative to control; type: functional; conditions: route intraperitoneal
How it was run: (§6)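 Liver homogenate was precipitated with 1% picric acid. Total glutathione was measured by the glutathione reductase/DTNB/NADPH method at 412 nm, and GSSG the same way with 2-vinylpyridine. GSH is the difference, in µmol·g liver-1.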

Rattus norvegicus [21] = experiment: Hepatoprotective activity in Sprague-Dawley rat ischemia-reperfusion model assessed as protection against histopathologic damage at 200 mg/kg, ip administered 24 hrs and 1 hr before ischemia by TUNEL staining; type: functional; conditions: route intraperitoneal, in the assay text read “by hematoxylin and eosin staining” for “by TUNEL staining”; how it was run: as §5
Rattus norvegicus [22] = experiment: Antiinflammatory activity in Sprague-Dawley rat ischemia-reperfusion model assessed as inhibition of iNOS protein expression in liver tissue at 200 mg/kg, ip administered 24 hrs and 1 hr before ischemia by Western blot analysis; type: functional, organism-based; design: dose 200 mg/kg; how it was run: as §2
Rattus norvegicus [23] = experiment: Antiinflammatory activity in Sprague-Dawley rat sham operated model assessed as decrease of serum IL-6 level at 200 mg/kg, ip administered 24 hrs and 1 hr before ischemia by ELISA relative to control; type: functional; conditions: route intraperitoneal
Rattus norvegicus [24] = experiment: Hepatoprotective activity in Sprague-Dawley rat ischemia-reperfusion model assessed as decrease of glutathione level per gram of liver at 200 mg/kg, ip administered 24 hrs and 1 hr before ischemia relative to control; type: functional; conditions: route intraperitoneal; how it was run: as §6
Rattus norvegicus [25] = experiment: Hepatoprotective activity in Sprague-Dawley rat ischemia-reperfusion model assessed as decrease of malondialdehyde level per gram of protein at 200 mg/kg, ip administered 24 hrs and 1 hr before ischemia relative to control; type: functional; conditions: route intraperitoneal
Rattus norvegicus [26] = experiment: Antiinflammatory activity in Sprague-Dawley rat ischemia-reperfusion model assessed as decrease of serum IL-6 level at 200 mg/kg, ip administered 24 hrs and 1 hr before ischemia by ELISA relative to control; type: functional; conditions: route intraperitoneal
Rattus norvegicus [27] = experiment: Hepatoprotective activity in Sprague-Dawley rat sham operated model assessed as decrease of caspase 8 activity in liver tissue at 200 mg/kg, ip administered 24 hrs and 1 hr before ischemia by relative to control
Rattus norvegicus [28] = experiment: Antiinflammatory activity in Sprague-Dawley rat ischemia-reperfusion model assessed as inhibition of COX2 mRNA expression in liver tissue at 200 mg/kg, ip administered 24 hrs and 1 hr before ischemia by RT-PCR analysis; type: functional, organism-based; design: dose 200 mg/kg
Rattus norvegicus [29] = experiment: Hepatoprotective activity in Sprague-Dawley rat sham operated model assessed as decrease of serum ALT level at 200 mg/kg, ip administered 24 hrs and 1 hr before ischemia; type: functional; conditions: route intraperitoneal; how it was run: as §4
Rattus norvegicus [30] = experiment: Hepatoprotective activity in Sprague-Dawley rat sham operated model assessed as decrease of malondialdehyde level per gram of protein at 200 mg/kg, ip administered 24 hrs and 1 hr before ischemia relative to control; type: functional; conditions: route intraperitoneal

Q: Which Activity (Rattus norvegicus [1]) does the source give for `O=C(O)[C@H]1O[C@@H](Oc2cc3oc(-c4ccccc4)cc(=O)c3c(O)c2O)[C@H](O)[C@@H](O)[C@@H]1O` [BAICALIN] here?
A: Active

Q: And the inhibition (Rattus norvegicus [2])?
A: Active

Q: And the inhibition (Rattus norvegicus [3])?
A: Active

Q: And the Activity (Rattus norvegicus [4])?
A: Active

Q: What about the Activity (Rattus norvegicus [5]) of the same compound?
A: Active

Q: And the inhibition (Rattus norvegicus [6])?
A: Active

Q: And the Activity (Rattus norvegicus [7])?
A: 2658.1 U/L

Q: And the Activity (Rattus norvegicus [8])?
A: Active

Q: And the Activity (Rattus norvegicus [9])?
A: Active

Q: What about the Activity (Rattus norvegicus [10]) of the same compound?
A: Active

Q: What about the Activity (Rattus norvegicus [11]) of the same compound?
A: 17.8 pg/mL

Q: What about the Activity (Rattus norvegicus [12]) of the same compound?
A: 64.8 pg/mL

Q: What about the inhibition (Rattus norvegicus [13]) of the same compound?
A: inactive

Q: And the inhibition (Rattus norvegicus [14])?
A: Active

Q: What about the Activity (Rattus norvegicus [15]) of the same compound?
A: Active

Q: And the Activity (Rattus norvegicus [16])?
A: inactive

Q: And the increase (Rattus norvegicus [17])?
A: Active

Q: And the Activity (Rattus norvegicus [18])?
A: 0.45

Q: What about the Activity (Rattus norvegicus [19]) of the same compound?
A: Active

Q: And the Activity (Rattus norvegicus [20])?
A: 5.5 µmol

Q: And the Activity (Rattus norvegicus [21])?
A: 1.6

Q: And the inhibition (Rattus norvegicus [22])?
A: Active

Q: And the Activity (Rattus norvegicus [23])?
A: 37.6 pg/mL

Q: And the Activity (Rattus norvegicus [24])?
A: 4.98 µmol

Q: What about the Activity (Rattus norvegicus [25]) of the same compound?
A: 0.31 nmol

Q: And the Activity (Rattus norvegicus [26])?
A: 77.4 pg/mL

Q: And the Activity (Rattus norvegicus [27])?
A: Active

Q: What about the inhibition (Rattus norvegicus [28]) of the same compound?
A: Active

Q: And the Activity (Rattus norvegicus [29])?
A: 42.5 U/L

Q: What about the Activity (Rattus norvegicus [30]) of the same compound?
A: 0.35 nmol

— ChEMBL document CHEMBL1649357, “Protective effects of baicalin against ischemia/reperfusion injury in rat liver” (2010)
